Most compounds without a hit are left out; they make up all but 3.3% or so of the library.
PRMT1 inh = PRMT1 methyltransferase inhibitors, primary screen, biochemical, fluorescence polarization; recombinant PRMT1, activity-based probe fluorescence polarization; 370,000 compounds, 1.3% hits; inhibition, % at 2.79 µM; Protein arginine N-methyltransferase 1 (Homo sapiens), Q99873; AID 652257, 2013;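 active means inhibition above about 21% made by adding two undisclosed values, limit read from the data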
Target sequence (Q99873 whole entry, looked up): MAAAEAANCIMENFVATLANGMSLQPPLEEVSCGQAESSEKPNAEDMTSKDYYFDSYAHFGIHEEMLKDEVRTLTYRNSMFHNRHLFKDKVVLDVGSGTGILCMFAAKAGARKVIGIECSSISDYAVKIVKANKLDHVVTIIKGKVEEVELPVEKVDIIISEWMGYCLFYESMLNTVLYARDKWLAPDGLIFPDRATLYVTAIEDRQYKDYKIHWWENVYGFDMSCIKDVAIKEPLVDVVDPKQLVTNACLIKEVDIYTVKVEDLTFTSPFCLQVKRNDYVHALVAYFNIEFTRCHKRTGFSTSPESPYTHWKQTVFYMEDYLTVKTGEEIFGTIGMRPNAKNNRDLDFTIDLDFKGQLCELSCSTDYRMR
SIAE primary = human SIAE inhibitors, primary screen, biochemical, fluorescence polarization, FP-Rh probe, 1536-well HTS; inhibition, % at 9.66 µM; SIAE FP-Rh probe binding; 370,000 compounds, 0.69% hits;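 active means inhibition above a cutoff: mean of compounds within the control limits plus 3 SD of those, cut at about 17% in these data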
rCAG binder = binders of r(CAG) RNA repeats, primary screen, biochemical, fluorescence. r(CAG) RNA repeat, TO-PRO-1 dye displacement fluorescence. inhibition, % at 3 µM. 370,000 compounds, 1.3% hits;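 active means inhibition above the plate cutoff, the mean of all test compounds on that plate plus 3 SD, cut at about 35% in these data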;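 further: higher means more dye released from RNA so lower well fluorescence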
TCR CD3 inh = inhibitors of human TCR-CD3 interaction, primary screen, biochemical, fluorescence, TAMRA-labeled TCR probe; T-cell receptor (TCR); inhibition, % at 9.4 µM; 360,000 compounds, 0.37% hits; in the data active means inhibition above about 19%;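 further: recombinant mutant TCR 2C K166C tagged with TAMRA read by polarization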
mABHD4 FP = ABHD4 inhibitors, primary screen, biochemical, fluorescence polarization, mouse; (Lyso)-N-acylphosphatidylethanolamine lipase (Mus musculus), Q8VD66; purified mABHD4, FP-Rh probe fluorescence polarization; inhibition, % at 8.92 µM; 370,000 compounds, 0.54% hits; AID 720543, 2013;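 active means inhibition exceeding the mean over every tested compound plus 3 SD, cut at about 30% in these data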
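Material: mouse ABHD4 enzyme, wild type; Benchmarks: S159A mutant high control, sample median low control; Buffer or medium: HEPES pH 7.0, NaCl, Pluronic buffer; Signal: fluorescence polarization; Read-out: percent inhibition of probe binding, normalized to plate controls; Timing: pre-incubation 45 min, probe exposure 60 min, at 25 °C; Dosing: 8.92 µM, single dose.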
Numbers stand for hits; 0 = inactive; - = no result shown; ! = a repeat was not active.

SMILES	PRMT1 inh	SIAE primary	rCAG binder	TCR CD3 inh	mABHD4 FP
C[C@H](O)[C@@H]1CN2CCc3ccc(N4CCOCC4)cc3[C@@H]2C[C@@H]1N(C)C(=S)NCCc1ccccc1	0	0	0	-	0
CN1CCN(NC(=O)CN2C(=O)/C(=C/c3c(Cl)cccc3Cl)SC2=S)CC1	22	0	0	0	0
CCCC1CCC2(CC1)CCC2OC(=S)Nc1ccccc1 (stereo unspecified)	0	0	-	-	0
CCNC(=S)NNC(=O)c1cccn(Cc2ccc(Cl)cc2)c1=O	0	0	0	0	0
COP(=O)(OC)C(NC(=O)OCc1ccccc1)C(C)C (stereo unspecified)	0	0	0	-	0
Cc1ccc(-c2nc3sc(C#N)c(N)n3c(=O)c2C#N)cc1	81	0	0	0	0
Cc1cc(NC(=S)Nc2ccc(C)c(Cl)c2)n[nH]1	24	0	0	0	0
O=C(O)c1ccc2nc(-c3ccccc3)c(-c3ccccc3)nc2c1	0	0	0	0	0
CC1(C)Cc2c(c(=S)nc(-c3ccccc3)n2CCOCCO)CO1	21.9	0	0	0	0
Cc1ccc(-c2csc(/C(C#N)=C(\O)CN3CCN(C(=O)c4ccco4)CC3)n2)cc1	0	0	62	0	0
Cc1cc(-c2cc(-c3ccc(Cl)cc3)nc(N)c2C#N)co1	39	0	0	0	0
O=C1OC(c2cccs2)Sc2ccccc21 (stereo unspecified)	24.6	0	0	0	0
COc1cc(NC(=S)N2CCCC(CO)C2)cc(OC)c1 (stereo unspecified)	21	0	0	0	0
CCC[C@H]1[C@@H](OC(=O)NCCc2c[nH]c3ccccc23)CC[C@@]23CCCN2C(=O)CCC[C@@H]13	0	0	-	-	0
COc1ccc(CCNC(=O)c2ccc(CN3CCC(Cc4ccccc4)CC3)cc2)cc1	0	0	0	0	0
O=C(c1ccccc1C(F)(F)F)N1CCC(Oc2cccnc2)CC1	0	0	0	-	0
CN(Cc1ccccc1)S(=O)(=O)c1cccc(C(=O)OCc2ccccc2)c1	0	0	0	-	0
COc1ccc(C(=O)CSc2ccc(-c3ccco3)nn2)cc1	23.2	0	0	0	0
CCn1c(=S)sc2c(=O)[nH]c(SCC(=O)Nc3cc(OC)ccc3OC)nc21	0	0	76	0	0
NS(=O)(=O)c1ccc(Sc2nc3ccccc3s2)c([N+](=O)[O-])c1	0	0	0	0	0
N=c1scc(-c2ccccc2)n1/N=C/c1ccco1	33.9	0	0	0	0
C=CCOC(=O)N1CCN(C(=O)c2ccc3nc(C)n(C4CCCC4)c3c2)CC1	0	0	0	-	0
COc1ccccc1C1CC(c2cccs2)=Nc2ccccc2S1 (stereo unspecified)	80.8	0	0	0	0
CCN=C1S/C(=C/c2ccc(-c3ccc(Cl)cc3C(=O)O)o2)C(=O)N1CC	0	0	55.4	0	0
O=C(CCNc1ccc(Cc2ccncc2)cc1)c1ccc([N+](=O)[O-])cc1	36.1	0	0	0	0
SMILES	PRMT1 inh	SIAE primary	rCAG binder	TCR CD3 inh	mABHD4 FP
CCOc1ccc(/C=N/Nc2nc(C)cs2)c(O)c1	21.4	0	0	0	0
Nc1ccc2cccc(O)c2c1	0	0	0	0	48.2
CC(=O)c1cc(-c2ccccc2-c2ccccc2)c(=O)n2c1CCC2	0	0	0	-	0
CC(=O)Nc1ccc(NC(=S)NC(=O)/C=C/c2ccco2)cc1	21.1	0	0	0	0
CCCCCNC(=O)C(C1CC1)n1c(=O)c(-c2ccco2)nc2ccccc21 (stereo unspecified)	22	0	0	0	0
CC1=C(C(=O)OCc2ccccc2)C(c2ccc(C)o2)C2=C(CCCC2=O)N1 (stereo unspecified)	0	33.4	0	0	0
O=C(Nc1ccc(Br)cc1)c1cccc(S(=O)(=O)Nc2cnc3ccccc3c2)c1	0	0	79.5	0	0
N#CC1=C2SCN(Cc3ccco3)CN2C(=O)CC1c1cccc2ccccc12 (stereo unspecified)	30	0	37	0	0
Cc1ccc(CN2C(=O)N/C(=C\c3cccn3-c3cccc(C(=O)O)c3)C2=O)cc1	0	0	47	0	0
CCOC(=O)[C@@]12CCC3=C1N(CCC3)C(=O)[C@H](CC(=O)N1CCSCC1)C2	0	0	0	-	0
COC(=O)C1=C(C)NC(C)=C(C(=O)OC)C1c1cn(-c2ccccc2)nc1-c1ccco1	30.7	0	0	0	0
Cc1ccc(Nc2nnc(SCC(=O)c3ccc(O)cc3O)s2)cc1	0	0	56.0	0	0
C=CCNC(=O)CN(C(=O)c1csc2ccc(Cl)cc12)c1cccc(Br)c1	0	0	0	-	0
COc1cc(C2C3CN(C)CC=C3C(C#N)=C(N)C2(C#N)C#N)ccc1OC(C)C (stereo unspecified)	0	0	0	0	0
O=C1CC(N2CCN(c3ccccc3Cl)CC2)C(=O)N1c1ccccc1 (stereo unspecified)	24	0	0	0	0
COc1ccc(-c2cn(-c3ccccc3)c(=S)[nH]2)cc1OC	23.2	0	0	0	0
CCOC(=O)/C(C#N)=C/c1cc2cc(C)c(C)cc2nc1Cl	0	0	0	0	0
COC(=O)c1cc(OC)nc(OC)c1	0	0	0	0	0
COCCCNC(=O)C[C@@H]1C(=O)N2CCCC3=C2[C@@]1(C(=O)OC)CCCC3	0	0	0	-	0
O=C(NCCc1ccc(F)cc1)c1ccc2c(c1)ncn2C1CCCCC1	0	0	0	-	0
O=C(Nc1cccc(S(=O)(=O)NC2=NCCCCC2)c1)c1cc(-c2ccncc2)nc2ccccc12	0	0	0	0	0
COc1ccc(Br)cc1C(=O)Nc1ccc(N2CCCC2)cc1	0	0	0	19	0
CCOC(=O)[C@@]12CCCC3=C1N(CCC3)C(=O)[C@H]2CC(=O)NCCCOC	0	0	0	-	0
O=C1C(=O)c2cccnc2-c2ncccc21	21.6	0	0	0	0
O=C(Nc1ccccc1)Nc1cccc(C(F)(F)F)c1	0	0	0	0	0
COC(=O)[C@]12C[C@H](CC(=O)NCc3cccs3)C(=O)N(Cc3ccco3)C1=C[C@H](C1CCCC1)O[C@@H]2C	0	0	0	-	0
CCCCN1CC(=O)N2[C@H](C[C@@]3(n4ccc5ccccc54)c4ccccc4N(S(=O)(=O)c4ccccc4)[C@@H]23)C1=O	0	0	0	-	0
COc1ccc(CNc2ncnc3c2[nH]c2ccccc23)cc1	0	0	0	0	0
CCN1CC=C2C(C#N)=C(N)C(C#N)(C#N)C(c3cc(Cl)ccc3Cl)C2C1 (stereo unspecified)	24.7	0	0	0	0
Cc1ccccc1CS(=O)(=O)Cc1ccc(C(=O)Nc2c(C)cccc2C)o1	0	0	0	-	0
